From PubChem
697 NFkB inh – inhibitors of the PMA/ionomycin-induced NF-kB reporter in 697 B cells | AID 435022 | 697 B-cell NF-kB luciferase reporter, 16 h | inhibition, % at 4 µM | 330,000 tested, 0.33% active; in the data active = inhibition above about 35%
miR122 inh – inhibitors of miR-122 in Huh7 cells | 340,000 tested, 0.3% active | Huh7 miR-122 Renilla luciferase sensor, 48 h; neutral wells = 0, positive control = 100 | activation (reporter increase), % at 12.5 µM;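 active = mean replicate activation score at least 90 and every replicate individually at or above 90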;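 also: higher luciferase means less miR-122 activity so hits act as miR-122 inhibitors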
NR2E3 ag-1 – agonists of human NR2E3 nuclear receptor; Q9Y5X4; inhibition of corepressor binding, % at 3.98 µM; AID 602229; CHO-S Gal4-NCOR/VP16-NR2E3 two-hybrid, luciferase; 360,000 tested, 0.35% active;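 active = inhibition above the mean of all tested compounds plus 3 SD, cut at about 70% in these data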;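 also: 0% = DMSO with NR2E3 transfected cells and 100% = cells lacking NR2E3 construct; higher means lower luciferase signal from less NR2E3 corepressor binding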
Target sequence (Q9Y5X4 whole entry, looked up, the tested form may be a part): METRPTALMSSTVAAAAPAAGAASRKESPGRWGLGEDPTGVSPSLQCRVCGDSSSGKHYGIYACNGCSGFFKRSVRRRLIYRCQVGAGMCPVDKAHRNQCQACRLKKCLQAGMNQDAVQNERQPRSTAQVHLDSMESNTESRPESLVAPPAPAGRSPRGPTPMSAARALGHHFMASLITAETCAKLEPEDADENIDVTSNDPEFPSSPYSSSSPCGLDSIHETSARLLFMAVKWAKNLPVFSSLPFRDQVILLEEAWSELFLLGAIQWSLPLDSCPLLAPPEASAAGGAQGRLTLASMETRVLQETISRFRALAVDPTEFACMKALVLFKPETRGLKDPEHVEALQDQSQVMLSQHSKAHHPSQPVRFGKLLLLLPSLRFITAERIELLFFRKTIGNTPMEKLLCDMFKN
FGF22 binding – binders of recombinant human FGF22 by thermal shift; 340,000 tested, 1.5% active; Q9HCT0; activity (Tm shift, normalised), % at 9.99 µM; SYPRO orange fluorescence; percent of sucrose octasulfate shift, DMSO zero; AID 651658;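 active = mean Tm shift, scaled 0 neutral to 100 positive control, at about 1.3% or above, every replicate too, limit read from the data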
NR2E3 ag-2 – activates human photoreceptor nuclear receptor NR2E3; Q9Y5X4; GST-NR2E3/biotin-RetCOR TR-FRET, 1536-well; inhibition of corepressor binding, % at 4.78 µM; 320,000 tested, 0.12% active;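 active = percent inhibition above the cutoff of mean plus 3 SD of all tested compounds, set per screening campaign, cut at about 20% in these data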;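 also: 0% = DMSO wells and 100% = biotin wells as full block of FRET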
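Format: 1536-well format; test system: GST-NR2E3 and biotin-RetCOR proteins; read-out basis: percent inhibition of TR-FRET ratio; timing: 5 h incubation at 4 °C; detection: time-resolved FRET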
Jurkat NFkB inh – inhibitors of the PMA/ionomycin-induced NF-kB reporter in Jurkat cells; PMA/ionomycin-induced NF-kB luciferase reporter, luminescence; inhibition, % at 4 µM; 330,000 tested, 0.53% active; AID 435003; in the data active = inhibition above about 50%
NR2E3 ag confirm – NR2E3 agonism confirmed in two-hybrid assay | shares compounds with NR2E3 ag-1 | CHO-S mammalian two-hybrid NR2E3-NCOR, luciferase luminescence | inhibition, % at 3.98 µM | 2,300 tested, 51% active | AID 624378;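 active = average inhibition above a cutoff equal to the mean inhibition of all tested compounds plus one SD, cut at about 70% in these data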;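 also: 0% = DMSO in NR2E3 cells and 100% = DMSO in cells lacking NR2E3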
VP16 counter – counter-screen for NR2E3 agonists: GAL4-VP16 reporter inhibitors. 2,300 tested, 29% active. CHO-S GAL4-VP16 luciferase reporter, luminescence. shares compounds with NR2E3 ag-1. inhibition, % at 3.98 µM. AID 624379;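 active = mean inhibition above a cutoff equal to the average over all tested compounds plus one standard deviation, cut at about 70% in these data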;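 also: luciferase from a UAS reporter driven by GAL4-VP16 transactivation; 0% = DMSO with VP16-transfected cells and 100% = DMSO with cells lacking VP16; higher means less reporter light so more repression of VP16 activity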
Numbers without * were called inactive; / = no result given; [ ] = another dose, or the depositor's remark. In the library only some 2.2% were active in any assay of this set; here they are far more common.

SMILES | 697 NFkB inh | miR122 inh | NR2E3 ag-1 | FGF22 binding | NR2E3 ag-2 | Jurkat NFkB inh | NR2E3 ag confirm | VP16 counter
COc1ccc2c3c(n(C)c2c1)[C@@H](CO)N(C(=O)Nc1ccccc1F)CC31CCN(C(C)=O)CC1 | / | / | / | 0 | / | / | / | /
Cc1ccc(S(=O)(=O)Nc2cccc3cccnc23)c([N+](=O)[O-])c1 | -62 | 100* | 76* | 0 | 1 | 47 | 55 | 22
Cc1noc(C)c1NC(=O)Nc1ccc2c(c1)C(=O)N([C@H](C)CO)C[C@H](C)[C@@H](CN(C)C(=O)c1ccccc1)OCCCC[C@H](C)O2 | / | 1[16.7 µM] | / | -1 | / | / | / | /
CCOC(=O)c1ccc2nc(NC(=O)c3cccs3)sc2c1 | -200 | -3 | -178 | / | 0 | -60 | / | /
Cc1cnc(NC(=O)Cc2ccc(Br)cc2)s1 | 14 | / | 60 | 0 | -1 | 6 | 91* | 5
O=C(CSc1ccccc1)N1CCC(N2CCC(C(=O)N3CCCC3)CC2)CC1 | 0 | / | 88* | 0 | -2 | -2 | -9 | -3
CNC[C@H]1Oc2cc(C#CC3CCCCC3)ccc2S(=O)(=O)N([C@@H](C)CO)C[C@H]1C | / | 11[16.7 µM] | / | 0 | / | / | / | /
Cc1ccc(S(=O)(=O)NCc2ccncc2)cc1 | -28 | 5 | 74* | / | -1 | 35 | 72* | 68
O=C(C[C@H]1CC[C@H]2[C@@H](COC[C@@H](O)CN2S(=O)(=O)c2cccc(F)c2)O1)Nc1ccccc1 | / | -6[16.7 µM] | / | 0 | / | / | / | /
CCC1Sc2ccc(S(=O)(=O)Nc3ccc(OC)cc3)cc2NC1=O (centres undefined) | -14 | / | 60 | 0 | 4 | -4 | 45 | 52
CCN(CC)S(=O)(=O)c1ccc(N2CCN(c3ccccc3OC)CC2)c(N)c1 | 2 | -7 | 105* | 0 | 2 | 16 | 93* | 74*
CC(=O)c1cccc(NC(=O)CSc2ccc(-c3ccco3)nn2)c1 | 18 | -3 | -60 | 0 | 0 | 14 | / | /
Cc1ccc(S(=O)(=O)NCCC2=CCCCC2)cc1C(N)=O | -26 | / | 75* | 0 | -1 | 19 | 84* | 62
COc1ccc(NC(=O)N2CCN(C(=O)Nc3ccc(OC)cc3)CC2)cc1 | 11 | -7 | 15 | 0 | 1 | -1 | / | /
C[C@@H]1CN([C@@H](C)CO)C(=O)c2cc(NC(=O)CCCN(C)C)ccc2O[C@@H]1CN(C)CC1CCCCC1 | / | / | / | 0 | / | / | / | /
CN(Cc1cccc2cnccc12)C(=O)c1cc(COc2ccc(F)cc2F)on1 | -40 | -10 | 72* | 0 | / | 11 | 54 | 55
Cn1nc(CC(=O)NCc2ccc(C(F)(F)F)cc2)c2ccccc2c1=O | -28 | -1 | 67 | / | 3 | 30 | 91* | 79*
Cc1nc2ccc(NS(=O)(=O)c3ccc(F)c(F)c3)cc2s1 | -18 | / | 65 | 0 | 3 | -13 | 59 | 46
CCCNC(=O)N1C[C@@H]2[C@H](c3ccccc31)[C@H](CO)N2Cc1ccccc1F | / | -11[16.7 µM] | / | 0 | / | / | / | /
COc1ccc(C)cc1NC(=O)c1ccccc1NS(=O)(=O)c1ccc(Cl)s1 | -23 | 3 | 101* | 1 | 3 | 10 | 99* | 90*
COc1ccc(C(=O)Nc2ccc3c(c2)C(=O)N(C)C[C@@H](OC)[C@@H](C)CN(C)[C@@H](C)CO3)cc1 | / | / | / | 0 | / | / | / | /
Cc1ccc(S(=O)(=O)N2[C@@H](c3ccc(Br)cc3)C(C(=O)O)=CC[C@H]2c2ccc(Cl)c(Cl)c2)cc1 | 6 | 7 | 76* | 41 | / | 6 | 74* | 42
C[C@@H]1CN([C@@H](C)CO)C(=O)c2cc(NC(=O)Cc3ccccc3)ccc2O[C@@H]1CN(C)S(=O)(=O)c1cccs1 | / | 37[16.7 µM] | / | 0 | / | / | / | /
CCCC(=O)N1CC2(CCN(Cc3nccs3)CC2)c2c([nH]c3cc(OC)ccc23)[C@@H]1CO | / | / | / | 0 | / | / | / | /
CCC(=O)N1CCC1(C)C(=O)Nc1ccc2c(c1)OCO2 (centres undefined) | / | -3 | -3 | 0 | / | / | / | /
